Here are results for seven compounds from ChEMBL document CHEMBL4330187, “Synthesis of 5-Thio-α-GalCer Analogues with Fluorinated Acyl Chain on Lipid Residue and Their Biological Evaluation” (2019).

Experiment [1] deals with Mus musculus. Nature of the experiment: Immunomodulatory activity in C57BL/6 mouse assessed as increase in IL-4 secretion in serum at 100 ug/kg, ip by ELISA. Format: functional, organism-based. A digest of the protocol:
(§1)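 Glycolipid given once i.p. to B6 mice at 100 μg/kg in 0.1 mL vehicle. Serum IL-4 and IFN-γ followed over time after injection, three mice per group, each serum sampled individually. IFN-γ/IL-4 selectivity expressed two ways: ratio of areas under the time–concentration curves, and ratio of peak (maximum) production.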
(In general: In an ELISA, binding on a coated surface is turned into a signal by an enzyme label.)

Experiment [2] has as its system Mus musculus. Nature of the experiment: Immunomodulatory activity in C57BL/6 mouse assessed as increase in IFN-gamma secretion in serum at 100 ug/kg, ip by ELISA. Format: functional, organism-based. A digest of the protocol: as §1
For experiment [3], the system named is Mus musculus. Briefly: Immunomodulatory activity in C57BL/6 mouse assessed as serum IFNgamma/IL-4 AUC ratio at 100 ug/kg, ip by ELISA. Format: functional. A digest of the protocol: as §1
Experiment [4] deals with Mus musculus. Briefly: Immunomodulatory activity in C57BL/6 mouse assessed as increase in IL-4 secretion in serum at 100 ug/kg, ip after 3 hrs by ELISA. Format: functional, organism-based. A digest of the protocol:
as §1

The test system of experiment [5] is Mus musculus. Briefly: Immunomodulatory activity in C57BL/6 mouse assessed as serum IFNgamma/IL-4 maximum productivity ratio at 100 ug/kg, ip by ELISA. Format: functional. A digest of the protocol:
as §1

The source made the active and inactive calls. The calls are words filed in the database; no cut-off is given here.

In the case of `CCCCCCCCCCCCCC[C@@H](O)[C@@H](O)[C@H](CO[C@H]1O[C@H](CO)[C@H](O)[C@H](O)[C@H]1O)NC(=O)C(F)(F)C(F)(F)C(F)(F)C(F)(F)C(F)(F)C(F)(F)C(F)(F)C(F)(F)C(F)(F)C(F)(F)C(F)(F)C(F)(F)C(F)(F)F`, the outcome in the experiment on Mus musculus [1] and in the experiment with Mus musculus [2] was inactive.
As to `CCCCCCCCCCCCCC[C@@H](O)[C@@H](O)[C@H](CO[C@H]1S[C@H](CO)[C@H](O)[C@H](O)[C@H]1O)NC(=O)CCCCCCC(F)(F)F`, the outcome in the experiment with Mus musculus [1] and in the experiment with Mus musculus [2] was inactive.
With `CCCCCCCCCCCCCCCCCCCCCCCCCC(=O)N[C@@H](CO[C@H]1O[C@H](CO)[C@H](O)[C@H](O)[C@H]1O)[C@H](O)[C@H](O)CCCCCCCCCCCCCC` [RGI-7000], the figures for the Ratio in the experiment with Mus musculus [3] and with Mus musculus [5] were 12.1 and 2.8, respectively. Moreover, the outcome in the experiment with Mus musculus [4] and in the experiment on Mus musculus [2] was Active.
For `CCCCCCCCCCCCCC[C@@H](O)[C@@H](O)[C@H](CO[C@H]1O[C@H](CO)[C@H](O)[C@H](O)[C@H]1O)NC(=O)CCCCCCC(F)(F)F`, the result with Mus musculus [1] and in the experiment with Mus musculus [2] was inactive.
`CCCCCCCCCCCCCC[C@@H](O)[C@@H](O)[C@H](CO[C@H]1S[C@H](CO)[C@H](O)[C@H](O)[C@H]1O)NC(=O)C(F)(F)C(F)(F)C(F)(F)C(F)(F)C(F)(F)C(F)(F)C(F)(F)F`: the Ratio in the experiment on Mus musculus [3] worked out at 26.7; in the experiment on Mus musculus [5], 9.
The matching figures for `CCCCCCCCCCCCCC[C@@H](O)[C@@H](O)[C@H](CO[C@H]1O[C@H](CO)[C@H](O)[C@H](O)[C@H]1O)NC(=O)C(F)(F)C(F)(F)C(F)(F)C(F)(F)C(F)(F)C(F)(F)C(F)(F)F`: 5.8 and 3.4.
For `CCCCCCCCCCCCCC[C@@H](O)[C@@H](O)[C@H](CO[C@H]1S[C@H](CO)[C@H](O)[C@H](O)[C@H]1O)NC(=O)C(F)(F)C(F)(F)C(F)(F)C(F)(F)C(F)(F)C(F)(F)C(F)(F)C(F)(F)C(F)(F)C(F)(F)C(F)(F)C(F)(F)C(F)(F)F` the same measures were 0.58 and 0.59.
